# Screening data as filed in PubChem.
# M5 ag: CHRM5 agonism in calcium assay | P08912 | CHO-K1 hM5 cells, Fluo-8 calcium fluorescence; 0% DMSO wells, 100% maximal acetylcholine response | activation, % at 3 µM | actives 0.19% (n = 360,000) | AID 624037;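 active = activation above the run's mean over test compounds plus 3 SD, cut at about 23% in these data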;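 note: signal is peak over basal fluorescence ratio across the kinetic read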
# Target sequence (P08912 whole entry, looked up): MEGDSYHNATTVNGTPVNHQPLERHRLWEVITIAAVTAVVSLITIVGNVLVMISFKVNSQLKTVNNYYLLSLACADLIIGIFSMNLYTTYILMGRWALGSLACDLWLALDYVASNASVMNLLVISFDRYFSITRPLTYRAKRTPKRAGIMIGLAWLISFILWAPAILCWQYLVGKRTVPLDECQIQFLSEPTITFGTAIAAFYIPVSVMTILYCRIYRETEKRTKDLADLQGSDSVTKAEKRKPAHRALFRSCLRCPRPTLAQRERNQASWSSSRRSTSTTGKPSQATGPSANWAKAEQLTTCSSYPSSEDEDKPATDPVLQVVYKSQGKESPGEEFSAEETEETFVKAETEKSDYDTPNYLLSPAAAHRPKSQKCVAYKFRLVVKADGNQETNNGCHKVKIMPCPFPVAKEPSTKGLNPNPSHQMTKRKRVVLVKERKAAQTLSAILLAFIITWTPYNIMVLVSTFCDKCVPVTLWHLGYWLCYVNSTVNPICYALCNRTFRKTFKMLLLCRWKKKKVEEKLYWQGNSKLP
# M4 ag: CHRM4 agonism in calcium assay; P08173; CHO-K1 hM4/Gqi5, Fluo-8 calcium fluorescence; vehicle 0%, full acetylcholine response 100%; activation, % at 3 µM; actives 0.14% (n = 360,000); AID 624127;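 active = activation above the run mean over all test wells plus 3 SD, cut at about 32% in these data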;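 note: peak over basal fluorescence ratio per well then scaled between controls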
# M4 antag: antagonists of human muscarinic M4 receptor (CHRM4). actives 0.73% (n = 360,000). CHO-hM4 cells, ACh EC80, Fluo-8 calcium fluorescence. inhibition, % at 3 µM;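 active = inhibition above its plate's cutoff, the mean inhibition of sample wells plus 3 SD, cut at about 27% in these data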
# CHRM5 PAM: CHRM5 positive allosteric modulation; P08912; activation, % at 3 µM; actives 0.3% (n = 360,000); CHO-K1 hM5, Fluo-8 calcium, ACh EC20 PAM; 0% = ACh EC20, 100% = ACh EC100;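 active = activation above the run cutoff, the mean activation of all test compounds plus 3 SD, cut at about 18% in these data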
#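 System – CHO-K1 hM5 cells · Compound – 3 µM, single dose · Incubation – compound preincubation 140 s before EC20 acetylcholine addition · Technique – Fluo-8 calcium fluorescence · Measure – Max/basal fluorescence ratio as % of EC20–EC100 ACh window · Benchmarks – low control EC20 acetylcholine (0%), high control EC100 acetylcholine (100%) · Replication – singlicate, one well per test compound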
# M4 PAM: positive allosteric modulators of human muscarinic M4 receptor | P08173 | CHO-K1 hM4/Gqi5, Fluo-8 calcium fluorescence, ACh EC20; 0% = ACh EC20, 100% = maximal ACh | activation, % at 3 µM | actives 0.4% (n = 360,000) | AID 624126;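 active = activation above its plate's cutoff, the mean activation of sample wells plus 3 SD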
# M5 antag: CHRM5 antagonism in calcium assay; P08912; CHO-hM5 cells, Fluo-8 calcium fluorescence, ACh EC80; inhibition, % at 3 µM; actives 0.59% (n = 360,000); AID 624040;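 active = inhibition above a per-plate cutoff, the mean of that plate's test compounds plus 3 SD, cut at about 27% in these data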
# A number is an active result; 0 = inactive. Compounds with a hit are over-represented: about 1.8% of the library has one in this group of screens.
SMILES,M5 ag,M4 ag,M4 antag,CHRM5 PAM,M4 PAM,M5 antag
O=C(NCCN1CCC2(CC1)C(=O)NCN2c1cccc(F)c1)c1ccc2ccccc2c1,51.7,107.0,101.2,0,0,98.9
Clc1ccccc1CNC1CN2CCC1CC2 (configuration not stated),0,0,0,0,0,32.4
Cc1ccc(-[n+]2c(Cc3nn(-c4ccccc4)c(C)[n+]3-c3ccc(C)cc3)nn(-c3ccccc3)c2C)cc1,0,0,0,0,0,0
O=C1NCN(c2ccccc2)C12CCNCC2,0,0,0,0,0,0
c1ccc(CNC2CN3CCC2CC3)cc1 (configuration not stated),0,0,0,0,0,0
CC(C)(C)c1ccc(C(=O)C2CCCN(Cc3ccon3)C2)cc1 (configuration not stated),0,0,0,0,0,0
C[C@]12CC[C@H](O)C[C@@H]1CC[C@@H]1[C@@H]2CC[C@]2(C)C(=O)CC[C@@H]12,48.0,0,0,0,0,0
O=C(Nc1cccc(C(F)(F)F)c1)OC1CN2CCC1CC2 (configuration not stated),0,0,43.3,0,0,69.8
CCOC(=O)C1(CCOc2ccccc2)CCN(C2Cc3ccccc3C2)CC1,0,0,0,0,0,31.9
Cc1cc(OCC(=O)N2CCC(C(=O)O)(c3ccccc3)CC2)c2c(C)c(C)c(=O)oc2c1,0,0,75.6,0,0,0
C[C@]12CCC3[C@@H](CC[C@@H]4C[C@H](O)CC[C@]34C)[C@@H]1CCC2=O (some centres not stated),0,0,0,0,0,0
CC1(C)OC(c2ccccc2)=C/C(=C/C=C2C(=O)NC(=O)NC2=O)O1,75.1,0,0,0,0,0
CC1CCCCN1CC(O)c1c[nH]c2ccccc12 (configuration not stated),0,0,0,0,0,0
O=C(Nc1ccc(C(F)(F)F)cc1)OC1CN2CCC1CC2 (configuration not stated),0,0,0,0,0,0
CCOC(=O)C1(CCc2ccccc2)CCN(Cc2cccc3cnccc23)CC1,0,0,0,0,0,80.8
O=C1NC(=O)C(=Cc2ccc(-c3ccc(F)cc3O)o2)C(=O)N1,25.0,0,0,0,26.2,0
O=c1[nH]c(=S)n(CCC2=CCCCC2)c(O)c1C=NCCCn1ccnc1,0,0,28.5,0,0,0
Nc1ccccc1-[n+]1c(-c2ccccc2)cc(-c2ccccc2)cc1-c1ccccc1,0,0,0,0,0,0
COc1cc(C2c3cc4c(cc3CC3COC(=O)C32)OCO4)cc(OC)c1OC (configuration not stated),0,0,0,0,0,0
Cc1ccc2c(C)c3ccc4ccccc4c3c[n+]2c1,0,0,0,0,0,0
CCN(CC)C(=O)c1ccc(NC(=O)c2ccc(-n3cncn3)c([N+](=O)[O-])c2)cc1,0,0,0,0,0,0
CC1CCN(C(CC(=O)c2ccccc2)C(=O)c2ccccc2)CC1 (configuration not stated),0,0,0,0,0,0
COc1ccc2c(c1)C13CCN4CC5=CCOC6CC(=O)N2C1C6C5CC43 (configuration not stated),0,0,0,0,0,0
[O-]c1ccccc1-[n+]1c(-c2ccccc2)cc(-c2ccccc2)cc1-c1ccccc1,0,0,0,0,0,0
N#Cc1cn(C2OC(CO)C(O)C2O)c2ncnc(N)c12 (configuration not stated),0,0,0,0,0,0
SMILES,M5 ag,M4 ag,M4 antag,CHRM5 PAM,M4 PAM,M5 antag
Cc1ccccc1-[n+]1c(-c2ccccc2)cc(-c2ccccc2)cc1-c1ccccc1,0,0,78.3,0,0,41.5
Cc1cc(=O)oc2cc(OCC(=O)N3CCN(Cc4ccc5c(c4)OCO5)CC3)ccc12,0,0,0,0,0,0
COc1ccc(NC2Oc3cc4c(cc3C(c3cc(OC)c(OC)c(OC)c3)C2C)OCO4)cc1 (configuration not stated),0,0,0,19.1,0,0
COc1ccc(-n2nnnc2C(CCc2ccccc2)N2CCC3(CC2)C(=O)NCN3c2ccccc2)cc1 (configuration not stated),0,0,0,0,0,0
CN1C2CCC1CC(OC(c1ccccc1)c1ccccc1N)C2 (configuration not stated),0,0,100.3,0,0,99.5
CC(C)(C)N1Cc2ccccc2C1=N,0,0,0,30.9,0,0
CCC1(CCC(C)C)C(=O)NC(=S)NC1=O,0,0,0,0,0,0
CCOC(=O)C1(CCOc2ccccc2)CCN(C(C)CSC)CC1 (configuration not stated),0,0,0,0,0,0
C(#CCN1CCCCC1)CN1CCCCC1,0,0,0,0,0,0
Cc1cccc(OCC(O)CN2CC2)c1 (configuration not stated),0,0,0,0,0,0
O=C(/C=C/c1ccc(Cl)cc1)NC(=S)N1C[C@H]2C[C@H](C1)c1cccc(=O)n1C2,0,0,0,0,0,0
Cc1cc(C)nc(N2Cc3ccccc3C2=N)n1,0,0,0,0,0,0
OC(CN1CCCCC1)c1c[nH]c2ccccc12 (configuration not stated),0,0,86.0,0,0,0
CC(C)COC(=O)N1Cc2ccccc2-n2nncc2C1,0,0,0,0,0,0
CCCCCN1C(=O)c2cc(OC)ccc2[C@@]2(C(=O)OCC)Cc3cc(OC)ccc3[C@@H]12,0,0,0,0,0,0
O=C1NC(=O)C(=Cc2ccc(-c3ccc(Cl)cc3)o2)C(=O)N1,0,0,0,21.7,0,0
O=C1CCCN1CC#CCN1CCCC1,102.8,84.4,81.0,0,0,94.6
Oc1ccccc1-[n+]1c(-c2ccccc2)cc(-c2ccccc2)cc1-c1ccccc1,0,0,27.6,0,0,0
CCOC(=O)C1(CCOc2ccccc2)CCN(Cc2cccc(O)c2)CC1,0,0,0,0,0,33.1
C[C@]12CCC3C(CC[C@H]4C[C@@H](O)CC[C@]34C)[C@H]1C=CC2=O (some centres not stated),0,0,0,0,15.0,0
COC1CC2C=C(C)C=CC=CC(=O)NC(c3ccccc3)CC=CCCC(O)CC(=O)C2=C1O (configuration not stated),0,0,87.1,0,0,53.8
CCOC(=O)c1cnc(SCc2ccc(Cl)c(Cl)c2)nc1N1CC1,0,0,0,0,0,0
